Laboratory results from ChEMBL document CHEMBL3352048, “Development of 2-(4-oxoquinazolin-3(4H)-yl)acetamide derivatives as novel enoyl-acyl carrier protein reductase (InhA) inhibitors for the treatment of tuberculosis” (Eur J Med Chem, 2014).
pIC50: −log10 of the molar value. ≈ marks a conversion by molar mass, not a printed value.

How the values were obtained:
[1] = test system: Mycobacterium tuberculosis; test: Antimycobacterial activity against Mycobacterium tuberculosis H37Rv ATCC 27294 after 28 days by two-fold serial dilution assay; assay type: functional; settings: H37Rv ATCC 27294, 672 h
In short: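 Agar dilution test against M. tuberculosis H37Rv (ATCC27294). Drug concentrations ran from 50 µg/mL to 0.78 µg/mL, tested in duplicate. MIC was taken as the minimum concentration inhibiting growth.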

[2] = target: T1, Enoyl-[acyl-carrier-protein] reductase [NADH] (Mycobacterium tuberculosis) (UniProt P9WGR1); test: Inhibition of Mycobacterium tuberculosis recombinant InhA expressed in Escherichia coli BL21 (DE3) using 2-trans-decenoyl substrate at 10 uM by spectrophotometry
T1 sequence (whole entry): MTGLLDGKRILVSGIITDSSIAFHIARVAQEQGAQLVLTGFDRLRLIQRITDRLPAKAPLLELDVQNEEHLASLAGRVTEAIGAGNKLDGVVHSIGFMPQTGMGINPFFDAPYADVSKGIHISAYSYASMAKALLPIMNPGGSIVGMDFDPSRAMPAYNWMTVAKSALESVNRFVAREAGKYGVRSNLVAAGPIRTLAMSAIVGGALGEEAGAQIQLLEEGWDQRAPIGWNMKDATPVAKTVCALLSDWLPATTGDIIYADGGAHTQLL
In short: (§1)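 Recombinant M. tuberculosis InhA was expressed in E. coli and purified. Inhibition was screened as percent inhibition at 10 µM. IC50 values came from dose-response curves of log concentration versus % inhibition.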

[3] = Cytotoxicity against mouse RAW264.7 cells at 50 uM after 72 hrs by MTT assay; assay type: cell-based; settings: read-out: INH
In short: (§2)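 RAW 264.7 mouse leukemic monocyte macrophages were exposed to compound for 72 h, tested at concentrations up to 100 µM. Viability was read as MTT conversion to formazan (CellTiter 96 non-radioactive proliferation assay). Results are reported as percentage inhibition.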

[4] = test system: Mycobacterium tuberculosis; test: Antimycobacterial activity against Mycobacterium tuberculosis H37Rv ATCC 27294 after 28 days by two-fold serial dilution assay in presence of […] piperine efflux pump inhibitor; assay type: functional; settings: H37Rv ATCC 27294, 672 h
[5] = Cytotoxicity against mouse RAW264.7 cells at 100 uM after 72 hrs by MTT assay; assay type: cell-based; settings: read-out: INH; in short: as §2
[6] = target: T2, Enoyl-[acyl-carrier-protein] reductase [NADH] (Mycobacterium tuberculosis, UniProt P9WGR1); test: Inhibition of Mycobacterium tuberculosis recombinant InhA expressed in Escherichia coli BL21 (DE3) using 2-trans-decenoyl substrate by spectrophotometry; in short: as §1
T2 sequence (P9WGR1 whole entry): T1 sequence (whole entry)

SMILES | MIC [1] [µM] | inhibition [2] [%] | cytotoxicity at 72 h, 50 µM [3] [%] | MIC [4] [µM] | cytotoxicity at 72 h, 100 µM [5] [%] | pIC50 [6]
CO[C@H]1/C=C/O[C@@]2(C)Oc3c(C)c(O)c4c(O)c(c(/C=N/N5CCN(C)CC5)c(O)c4c3C2=O)NC(=O)/C(C)=C\C=C\[C@H](C)[C@H](O)[C@@H](C)[C@@H](O)[C@@H](C)[C@H](OC(C)=O)[C@@H]1C [RIFAMPIN] | 0.15 (≈ 0.123 µg/mL) | – | – | – | – | –
O=C(Cn1cnc2ccccc2c1=O)NCc1nc2ccc([N+](=O)[O-])cc2s1 | 4.09 (≈ 1.62 µg/mL) | 72.2 | 13.1 | 1.02 | 50.5 | 5.29
Cc1nc2ccc(Cl)cc2c(=O)n1CC(=O)NCc1ccco1 | 4.7 (≈ 1.56 µg/mL) | 78.1 | 3.36 | 1.17 | 5.37 | 5.34
Cc1nc2ccccc2c(=O)n1CC(=O)NCc1nc2ccc([N+](=O)[O-])cc2s1 | > 63.2 | 64 | 34 | – | 37.4 | 5.21
CC1COc2c(N3CCN(C)CC3)c(F)cc3c(=O)c(C(=O)O)cn1c23 (stereo not drawn) [OFLOXACIN] | 2.16 (≈ 0.781 µg/mL) | – | – | – | – | –
Cc1nc2ccc(Cl)cc2c(=O)n1CC(=O)NCc1nc2ccc([N+](=O)[O-])cc2s1 | 58.2 (≈ 25.8 µg/mL) | 54.1 | 28.4 | – | 33.7 | –
O=C(Cn1cnc2ccccc2c1=O)Nc1cc(Cl)ccc1Cl | – | 16.3 | – | – | – | –
O=C(Cn1cnc2ccc(Cl)cc2c1=O)NCc1ccco1 | 4.91 (≈ 1.56 µg/mL) | 82.4 | 30.7 | 4.91 | 42.5 | 5.51
Cc1nc2ccc(Cl)cc2c(=O)n1CC(=O)NCc1cccs1 | 18 (≈ 6.25 µg/mL) | 70.2 | 47.5 | 4.48 | 51.7 | 5.17
O=C(Cn1cnc2ccccc2c1=O)NCc1cccs1 | 5.21 (≈ 1.56 µg/mL) | 33.7 | 4.38 | 1.3 | 41.4 | –
Cc1nc2ccccc2c(=O)n1CC(=O)NCc1ccco1 | 84.1 (≈ 25 µg/mL) | 70.1 | 25.5 | 42 | 41.5 | 5.16
O=C(Cn1cnc2ccc(Cl)cc2c1=O)Nc1ccccc1 | 4.97 (≈ 1.56 µg/mL) | 58.3 | 3.51 | 1.24 | 53 | 5.11
NNC(=O)c1ccncc1 [ISONIAZID] | 0.72 (≈ 0.0987 µg/mL) | – | – | – | – | –
Cc1nc2ccccc2c(=O)n1CC(=O)NCc1cccs1 | 9.97 (≈ 3.12 µg/mL) | 68.2 | 35.6 | 4.97 | 38.6 | 5.22
O=C(Cn1cnc2ccc(Cl)cc2c1=O)NCc1nc2ccc([N+](=O)[O-])cc2s1 | 30.1 (≈ 12.9 µg/mL) | 45.6 | 15.8 | 30.1 | 62.8 | –
O=C(Cn1cnc2ccc(Cl)cc2c1=O)NCc1cccs1 | 9.36 (≈ 3.12 µg/mL) | 68.9 | 32.4 | 2.33 | 45.2 | 5.15
O=C(Cn1cnc2ccccc2c1=O)NCc1ccco1 | 5.5 (≈ 1.56 µg/mL) | 46.1 | 1.96 | 2.75 | 13.7 | –
CC[C@@H](CO)NCCN[C@@H](CC)CO [ETHAMBUTOL] | 7.64 (≈ 1.56 µg/mL) | – | – | – | – | –
Cc1nc2ccccc2c(=O)n1CC(=O)Nc1ccccc1 | 10.7 (≈ 3.12 µg/mL) | 60.1 | 11.2 | 5.31 | 29.7 | 5.05
Cc1nc2ccc(Cl)cc2c(=O)n1CC(=O)Nc1ccccc1 | 4.76 (≈ 1.56 µg/mL) | 88.1 | 19.9 | 2.38 | 28.7 | 5.51
O=C(Cn1cnc2ccccc2c1=O)Nc1nccs1 | – | 31 | – | – | – | –
O=C(Cn1cnc2ccccc2c1=O)Nc1cc(C(F)(F)F)ccc1Cl | 8.18 (≈ 3.12 µg/mL) | 58.1 | 10.1 | 2.04 | 35.6 | 5.09
O=C(Cn1cnc2ccccc2c1=O)Nc1ccccc1 | 11.2 (≈ 3.12 µg/mL) | 52.1 | 21.2 | 5.58 | 31.1 | –
Cc1cccc(NC(=O)Cn2cnc3ccccc3c2=O)c1 | – | 14.5 | – | – | – | –
O=C(Cn1cnc2ccc(Cl)cc2c1=O)Nc1cc(C(F)(F)F)ccc1Cl | 3.74 (≈ 1.56 µg/mL) | 80.1 | 48.9 | 1.87 | 53.6 | 5.34
